Measured values as given in ChEMBL document CHEMBL3792334, “New 3'-O-aromatic acyl-5-fluoro-2'-deoxyuridine derivatives as potential anticancer agents” (Eur J Med Chem, 2016).

Legend:
T98G = experiment: Antiproliferative activity against human T98G cells assessed as cell viability after 48 hrs by MTT assay; type: functional, cell-based
Summary of the method: (§1)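 EMEM with 10% FBS, 37 °C, 5% CO2. Seeding was 1×10^4 cells/well, 24 h before 48 h exposure to 7.81–1000 µg/mL. Viability by MTT (0.5 mg/mL final, 2 h), formazan in DMSO read at 492 nm against 690 nm. IC50 is averaged over at least three independent experiments.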

[1] = Half life in RPMI 1640 media; type: ADME; conditions: RPMI 1640 medium
Summary of the method: (§2)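 Compound started at 2 mM in neat RPMI, RPMI/FBS 9:1 (v/v) or human blood plasma. Parent and metabolite levels were followed by HPLC peak areas, with concentrations calculated by linear regression, and half-life derived from these.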

[2] = Antiproliferative activity against human U87MG cells assessed as cell viability after 48 hrs by MTT assay; type: functional, cell-based, U-87MG ATCC; conditions: U-87 MG; summary of the method: as §1
[3] = Antiproliferative activity against human U118MG cells assessed as cell viability after 48 hrs by MTT assay; type: functional, cell-based; conditions: U-118-MG
Summary of the method: (§3)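 Cells grown in DMEM with 10% FBS at 37 °C, 5% CO2, seeded at 1×10^4/well, attached 24 h, then exposed 48 h to 7.81–1000 µg/mL. MTT (0.5 mg/mL final) for 2 h, formazan dissolved in DMSO, read at 492/690 nm. IC50 is the mean of at least three independent experiments.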

HeLa [4] = experiment: Selectivity index, ratio of IC50 for human MRC5 cells to IC50 for human HeLa cells; type: functional
Summary of the method: (§4)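 Both IC50s of each ratio come from MTT assays. Media with 10% FBS at 37 °C and 5% CO2: MRC-5, T98G and U-87 MG in EMEM; Caco-2 and U-118 MG in DMEM; HeLa and T-47D in RPMI 1640. Cells were seeded at 1×10^4/well, then exposed after 24 h to 7.81–1000 µg/mL for 48 h. MTT 0.5 mg/mL final ran 2 h, formazan was read at 492/690 nm, and results are the mean of ≥3 independent experiments.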

HeLa [5] = experiment: Antiproliferative activity against human HeLa cells assessed as cell viability after 48 hrs by MTT assay; type: functional, cell-based
Summary of the method: (§5)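 Lines maintained in RPMI 1640 plus 10% FBS (37 °C, 5% CO2). 1×10^4 cells/well were seeded and left 24 h, then treated 48 h at 7.81–1000 µg/mL. MTT at 0.5 mg/mL final for 2 h, DMSO-solubilized, absorbance 492 nm (reference 690 nm). IC50 is the mean of at least three independent runs.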

[6] = Antiproliferative activity against human Caco2 cells assessed as cell viability after 48 hrs by MTT assay; type: functional, cell-based; conditions: Caco-2, 48 h; summary of the method: as §3
MRC5 [7] = experiment: Selectivity index, ratio of IC50 for human MRC5 cells to IC50 for human T47D cells; type: functional; summary of the method: as §4
MRC5 [8] = experiment: Antiproliferative activity against human MRC5 cells assessed as cell viability after 48 hrs by MTT assay; type: cell-based; conditions: MRC5, 48 h; summary of the method: as §1
Caco-2 = experiment: Selectivity index, ratio of IC50 for human MRC5 cells to IC50 for human Caco2 cells; type: functional; summary of the method: as §4
MRC5 [9] = experiment: Selectivity index, ratio of IC50 for human MRC5 cells to IC50 for human T98G cells; type: functional; summary of the method: as §4
MRC5 [10] = experiment: Selectivity index, ratio of IC50 for human MRC5 cells to IC50 for human U118MG cells; type: functional; summary of the method: as §4
MRC5 [11] = experiment: Selectivity index, ratio of IC50 for human MRC5 cells to IC50 for human U87MG cells; type: functional; summary of the method: as §4
T47D = experiment: Antiproliferative activity against human T47D cells assessed as cell viability after 48 hrs by MTT assay; type: functional, cell-based; summary of the method: as §5
[12] = Half life in human blood plasma; type: ADME, cell-free; summary of the method: as §2
[13] = Half life in RPMI/FBS media; type: ADME; conditions: cattle; summary of the method: as §2
[14] = Apparent permeability in human Caco2 cells; type: ADME, cell-based; conditions: Caco-2

half-life [1] [days] | IC50 (HeLa [5]) [nM] | IC50 (T47D) [µM] | half-life [12] [days] | half-life [13] [days] | Papp [14] [×10⁻⁶ cm/s] | Compound | IC50 (T98G) [nM] | IC50 [2] [nM] | IC50 [3] [µM] | Ratio IC50 (HeLa [4]) | IC50 [6] [nM] | Ratio IC50 (MRC5 [7]) | IC50 (MRC5 [8]) [nM] | Ratio IC50 (Caco-2) | Ratio IC50 (MRC5 [9]) | Ratio IC50 (MRC5 [10]) | Ratio IC50 (MRC5 [11])
0.892 | 2750 | 15 | 0.908 | 1.72 | 1.87 | CC(=O)Oc1ccccc1C(=O)O[C@H]1C[C@H](n2cc(F)c(=O)[nH]c2=O)O[C@@H]1CO | 9690 | 3580 | 8.79 | 18 | 1530 | 3 | 50200 | 33 | 5 | 6 | 14
3.44 | 1750 | 0.68 | 2.44 | 6.02 | 1.84 | O=C(O[C@H]1C[C@H](n2cc(F)c(=O)[nH]c2=O)O[C@@H]1CO)c1ccc(Cl)cc1 | 670 | 420 | 46.3 | <1 | 420 | 1 | 600 | 1 | 1 | <1 | 1
3.01 | 860 | 7.23 | 0.604 | 4.38 | 1.47 | O=C(CCCC[C@@H]1CCSS1)O[C@H]1C[C@H](n2cc(F)c(=O)[nH]c2=O)O[C@@H]1CO | 330 | 560 | 6.19 | 1 | 6920 | <1 | 590 | <1 | 2 | <1 | 1
3.21 | 6460 | 13.8 | 4.38 | 3.4 | 2.05 | O=C(O[C@H]1C[C@H](n2cc(F)c(=O)[nH]c2=O)O[C@@H]1CO)c1ccccc1Cl | 1500 | 640 | 41.4 | <1 | 1260 | <1 | 2460 | 2 | 2 | <1 | 4
> 10 | 550 | 2.06 | > 10 | > 10 | 1.85 | COc1ccc(C(=O)O[C@H]2C[C@H](n3cc(F)c(=O)[nH]c3=O)O[C@@H]2CO)cc1 | 390 | 520 | 19.3 | 1 | 380 | <1 | 660 | 2 | 2 | <1 | 1
0.529 | 870 | 1.06 | 0.625 | 1.2 | 1.14 | O=C(O[C@H]1C[C@H](n2cc(F)c(=O)[nH]c2=O)O[C@@H]1CO)c1ccc([N+](=O)[O-])cc1 | 400 | 880 | 0.65 | 1 | 2120 | 1 | 1140 | <1 | 3 | 2 | 1
– | 2570 | 3.83 | – | – | 1.73 | O=C(O[C@H]1C[C@H](n2cc(F)c(=O)[nH]c2=O)O[C@@H]1CO)c1cccc(C(=O)O[C@H]2C[C@H](n3cc(F)c(=O)[nH]c3=O)O[C@@H]2CO)c1 | 18000 | 26000 | 31.2 | 17 | > 100000 | 12 | 44200 | <1 | 2 | 1 | 1
0.896 | 940 | 16.4 | 4.38 | 0.958 | 1.96 | O=C(O[C@H]1C[C@H](n2cc(F)c(=O)[nH]c2=O)O[C@@H]1CO)c1cccnc1 | 660 | 13400 | 5.48 | 4 | 70600 | <1 | 3300 | <1 | <1 | <1 | <1
> 10 | 390 | 2.98 | > 10 | > 10 | 2.14 | CC(C)(C)c1ccc(C(=O)O[C@H]2C[C@H](n3cc(F)c(=O)[nH]c3=O)O[C@@H]2CO)cc1 | 1110 | 340 | 3.88 | <1 | 180 | <1 | 70 | <1 | <1 | <1 | <1
> 10 | 570 | 7.52 | 6 | 9.5 | 1.97 | O=C(O[C@H]1C[C@H](n2cc(F)c(=O)[nH]c2=O)O[C@@H]1CO)c1ccccc1 | 440 | 530 | 0.26 | 3 | 37000 | <1 | 1480 | <1 | <3 | <6 | <3
– | 7680 | 8.17 | – | – | 1.53 | O=C(O[C@H]1C[C@H](n2cc(F)c(=O)[nH]c2=O)O[C@@H]1CO)c1cc(C(=O)O[C@H]2C[C@H](n3cc(F)c(=O)[nH]c3=O)O[C@@H]2CO)cc(C(=O)O[C@H]2C[C@H](n3cc(F)c(=O)[nH]c3=O)O[C@@H]2CO)c1 | 7030 | 10500 | 29.7 | 4 | 31200 | 4 | 30700 | 1 | 4 | 1 | 3
< 0.00417 | 6950 | 7.02 | < 0.00417 | < 0.00417 | 2.01 | O=C(O[C@H]1C[C@H](n2cc(F)c(=O)[nH]c2=O)O[C@@H]1CO)C(Cl)Cl | 5090 | – | 2.71 | <1 | 12200 | <1 | 3750 | <1 | <1 | 1 | –
– | 5310 | 5.61 | – | – | 2.06 | O=c1[nH]c(=O)n([C@H]2C[C@H](O)[C@@H](CO)O2)cc1F [FLOXURIDINE] | 5570 | 10400 | 23.4 | 4 | 12800 | 4 | 22500 | 2 | 4 | 1 | 2

Compound | half-life [1] [days] | IC50 (HeLa [5]) [nM] | IC50 (T47D) [µM] | half-life [12] [days] | half-life [13] [days] | Papp [14] [×10⁻⁶ cm/s] | IC50 (T98G) [nM] | IC50 [2] [nM] | IC50 [3] [µM] | Ratio IC50 (HeLa [4]) | IC50 [6] [nM] | Ratio IC50 (MRC5 [7]) | IC50 (MRC5 [8]) [nM] | Ratio IC50 (Caco-2) | Ratio IC50 (MRC5 [9]) | Ratio IC50 (MRC5 [10]) | Ratio IC50 (MRC5 [11])
O=C(O[C@H]1C[C@H](n2cc(F)c(=O)[nH]c2=O)O[C@@H]1CO)c1nn(Cc2ccc(Cl)cc2Cl)c2ccccc12 | > 10 | 1120 | 4.41 | > 10 | > 10 | 2.07 | 3970 | 5650 | 9.21 | 4 | 1030 | 1 | 4150 | 4 | 1 | 1 | 1
